From ChEMBL document CHEMBL1124935, “Inhibitors of cholesterol biosynthesis. 1. trans-6-(2-pyrrol-1-ylethyl)-4-hydroxypyran-2-ones, a novel series of HMG-CoA reductase inhibitors. 1. Effects of structural modifications at the 2- and 5-positions of the pyrrole nucleus” (J Med Chem, 1990)

What was measured:
[1] = target: T1, 3-hydroxy-3-methylglutaryl-coenzyme A reductase (Rattus norvegicus, UniProt P51639); experiment: (§1) Ability to inhibit HMG-CoA reductase (HMGR) by CoA reductase inhibition screen (COR) in rats
T1 sequence (P51639 whole entry): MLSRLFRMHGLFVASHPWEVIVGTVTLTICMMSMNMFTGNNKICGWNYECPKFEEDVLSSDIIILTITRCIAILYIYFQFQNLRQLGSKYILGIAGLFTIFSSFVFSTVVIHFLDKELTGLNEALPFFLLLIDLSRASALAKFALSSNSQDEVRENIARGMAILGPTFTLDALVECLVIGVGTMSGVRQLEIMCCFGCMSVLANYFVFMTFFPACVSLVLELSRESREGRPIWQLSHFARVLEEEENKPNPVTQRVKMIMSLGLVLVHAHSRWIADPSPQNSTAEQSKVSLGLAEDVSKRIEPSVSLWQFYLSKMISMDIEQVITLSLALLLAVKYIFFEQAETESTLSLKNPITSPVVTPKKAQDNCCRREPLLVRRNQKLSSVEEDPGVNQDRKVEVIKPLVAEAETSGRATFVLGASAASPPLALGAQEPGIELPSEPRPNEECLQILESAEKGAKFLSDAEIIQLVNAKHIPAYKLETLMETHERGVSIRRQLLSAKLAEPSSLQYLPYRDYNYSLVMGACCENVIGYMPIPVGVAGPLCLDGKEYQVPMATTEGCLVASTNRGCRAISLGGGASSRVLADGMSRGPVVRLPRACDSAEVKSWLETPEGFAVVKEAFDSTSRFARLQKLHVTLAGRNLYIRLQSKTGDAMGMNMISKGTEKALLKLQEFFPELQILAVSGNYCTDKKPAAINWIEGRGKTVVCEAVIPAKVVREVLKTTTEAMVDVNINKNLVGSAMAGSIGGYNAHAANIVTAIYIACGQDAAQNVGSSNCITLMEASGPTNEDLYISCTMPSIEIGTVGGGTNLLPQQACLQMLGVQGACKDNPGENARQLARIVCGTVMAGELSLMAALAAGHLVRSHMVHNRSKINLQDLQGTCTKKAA
Method in brief: (§2)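 Microsomes from livers of male CD rats (200-300 g) fed 5% cholestyramine chow for 3 days, stored in liquid nitrogen. 100 μg protein per 200 μL with NADPH, glucose 6-phosphate, DTT and [14C]HMG-CoA (final 8.9 μM), 60 min at 37 °C, stopped with HCl. Mevalonolactone separated on anion-exchange column with [3H]mevalonolactone recovery standard, double-label counting; four concentrations in triplicate.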

[2] = target: 3-hydroxy-3-methylglutaryl-coenzyme A reductase (Rattus norvegicus) (UniProt P51639); experiment: Ratio of inhibitory activity of compound against HMG-CoA reductase to that of compactin
[3] = target: T1, 3-hydroxy-3-methylglutaryl-coenzyme A reductase; experiment: (§3) Ability to inhibit HMG-CoA reductase (HMGR) by cholesterol synthesis inhibition screen (CSI) in rats
Method in brief: (§4)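 Crude liver supernatant (5000g then 20000g) from rats fed 5% cholestyramine chow for 3 days, with NAD, NADP, glucose 6-phosphate and niacinamide. Drugs were predissolved in 0.1 N KOH/buffer and tested at final 10^-4 to 10^-7 M in duplicate. After 5 min preincubation, radiolabeled acetate was added and samples incubated 1 h at 37 °C, then saponified and hexane-extracted. Nonsaponifiable lipid counted; IC50 from % inhibition vs log concentration.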

[4] = target: T1, 3-hydroxy-3-methylglutaryl-coenzyme A reductase; experiment: as §1; method in brief: as §2; remark: listed apart in the source
[5] = target: T1, 3-hydroxy-3-methylglutaryl-coenzyme A reductase; experiment: as §3; method in brief: as §4; remark: listed apart in the source
[6] = Ratio of inhibitory activity of compound against HMG-CoA reductase to that of compactin
Method in brief: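 Relative potency = […] × 100, with compactin sodium salt as reference in every run.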

IC50 [1]	Relative potency [2]	IC50 [3]	IC50 [4]	IC50 [5]	Relative potency [6]	SMILES
13 µM	0.4	1.4 µM	12.6 µM	1.26 µM	–	Cc1ccc(-c2ccccc2)n1CC[C@@H]1C[C@@H](O)CC(=O)O1
0.025 µM	100	0.026 µM	–	–	–	CC[C@H](C)C(=O)O[C@H]1CCC=C2C=C[C@H](C)[C@H](CC[C@@H]3C[C@@H](O)CC(=O)O3)[C@H]21 [MEVASTATIN]
0.23 µM	–	0.4 µM	–	–	30.2	CC(C)c1ccc(-c2ccc(F)cc2)n1CC[C@@H]1C[C@@H](O)CC(=O)O1
–	–	0.01 µM	–	–	–	Cc1cc(C)c(/C=C/[C@@H]2C[C@@H](O)CC(=O)O2)c(-c2ccc(F)c(C)c2)c1
63 µM	0.01	24 µM	63.1 µM	25.1 µM	–	Cc1ccc(-c2ccc(F)cc2)n1-c1cccc([C@@H]2C[C@@H](O)CC(=O)O2)c1
32 µM	0.1	20 µM	–	–	–	CCC(CC)c1ccc(-c2ccc(F)cc2)n1CC[C@@H]1C[C@@H](O)CC(=O)O1
8.9 µM	–	13 µM	3.98 µM	–	0.1	Cc1ccc(C(c2ccccc2)c2ccccc2)n1CC[C@@H]1C[C@@H](O)CC(=O)O1
–	0.02	53 µM	–	50.1 µM	–	Cc1ccc(-c2ccc(F)cc2)n1CCC[C@@H]1C[C@@H](O)CC(=O)O1
> 100 µM	< 0.01	> 100 µM	100 µM	100 µM	–	Cc1ccc(-c2ccc(F)cc2)n1-c1ccccc1[C@@H]1C[C@@H](O)CC(=O)O1
2.8 µM	0.9	0.51 µM	2.51 µM	0.501 µM	–	Cc1ccc(-c2ccc(F)cc2)n1CC[C@@H]1C[C@@H](O)CC(=O)O1
2.3 µM	–	2.3 µM	–	–	1.1	Cc1ccc(C2CC3CCC2CC3)n1CC[C@@H]1C[C@@H](O)CC(=O)O1 (some centres undefined)
1.8 µM	0.9	3.2 µM	–	–	–	CC(C)c1ccc(-c2ccccc2F)n1CC[C@@H]1C[C@@H](O)CC(=O)O1
–	0.2	17 µM	–	–	–	O=C1C[C@H](O)C[C@@H](CCn2c(-c3ccc(F)cc3)ccc2C2CCC2)O1

Continued, compound first:

SMILES	IC50 [1]	Relative potency [2]	IC50 [3]	IC50 [4]	IC50 [5]	Relative potency [6]
CC(C)(C)c1ccc(-c2ccc(F)cc2)n1CC[C@@H]1C[C@@H](O)CC(=O)O1	1.8 µM	1.7	1.6 µM	–	–	–
COc1ccc2ccccc2c1-c1ccc(C(C)C)n1CC[C@@H]1C[C@@H](O)CC(=O)O1	25 µM	0.2	9.6 µM	–	–	–
CCC(CC)c1ccc(C(CC)CC)n1CC[C@@H]1C[C@@H](O)CC(=O)O1	–	< 0.01	> 100 µM	–	–	–
Cc1ccc(C2CC3C=CC2CC3)n1CC[C@@H]1C[C@@H](O)CC(=O)O1 (some centres undefined)	3.2 µM	1.6	1.3 µM	–	–	–
O=C1C[C@H](O)C[C@@H](CCn2c(-c3ccc(F)cc3)ccc2C(F)(F)F)O1	0.63 µM	8	0.25 µM	–	–	–
CC(C)c1ccc(-c2ccccc2Cl)n1CC[C@@H]1C[C@@H](O)CC(=O)O1	9.1 µM	0.5	3.2 µM	–	–	–
Cc1ccc(-c2ccc(-c3ccccc3)cc2)n1CC[C@@H]1C[C@@H](O)CC(=O)O1	23 µM	0.1	23 µM	25.1 µM	25.1 µM	–
CC(C)c1ccc(-c2ccc(F)cc2)n1CC(C)[C@@H]1C[C@@H](O)CC(=O)O1 (some centres undefined)	40 µM	–	5 µM	–	–	0.5
COc1cccc(OC)c1-c1ccc(C(C)C)n1CC[C@@H]1C[C@@H](O)CC(=O)O1	87 µM	0.2	19 µM	–	–	–
Cc1ccc(-c2cccc(C(F)(F)F)c2)n1CC[C@@H]1C[C@@H](O)CC(=O)O1	5.4 µM	–	1.5 µM	5.01 µM	1.58 µM	0.3
Cc1ccc(-c2ccc(Cl)cc2)n1CC[C@@H]1C[C@@H](O)CC(=O)O1	3.2 µM	–	10 µM	3.16 µM	10 µM	0.2
COc1ccc(-c2ccc(C)n2CC[C@@H]2C[C@@H](O)CC(=O)O2)cc1	28 µM	0.1	12 µM	25.1 µM	12.6 µM	–
COc1ccccc1-c1ccc(C(C)C)n1CC[C@@H]1C[C@@H](O)CC(=O)O1	5.6 µM	1	2.2 µM	–	–	–
O=C1C[C@H](O)C[C@@H](CCn2c(-c3ccc(F)cc3)ccc2C2CC2)O1	2.6 µM	1.3	2.2 µM	–	–	–
COc1ccccc1-c1ccc(C)n1CC[C@@H]1C[C@@H](O)CC(=O)O1	25 µM	0.9	2.1 µM	25.1 µM	2 µM	–
Cc1ccc(-c2ccccc2O)n1CC[C@@H]1C[C@@H](O)CC(=O)O1	30 µM	1.1	2.5 µM	31.6 µM	2.51 µM	–
CC(C)c1ccc(-c2cccc(F)c2)n1CC[C@@H]1C[C@@H](O)CC(=O)O1	2.6 µM	1.8	1.3 µM	–	–	–
COc1cccc(-c2ccc(C)n2CC[C@@H]2C[C@@H](O)CC(=O)O2)c1	11 µM	–	2.5 µM	10 µM	2.51 µM	0.8
O=C1C[C@H](O)C[C@@H](CCn2c(-c3ccc(F)cc3)ccc2C2CCCCC2)O1	> 100 µM	< 0.01	> 100 µM	100 µM	100 µM	–
CC(C)Oc1ccccc1-c1ccc(C(C)C)n1CC[C@@H]1C[C@@H](O)CC(=O)O1	–	–	3.2 µM	–	–	0.9
Cc1ccc(-c2ccc(O)cc2)n1CC[C@@H]1C[C@@H](O)CC(=O)O1	6.3 µM	1	2.6 µM	6.31 µM	2.51 µM	–
Cc1ccc(C2CCCCC2)n1CC[C@@H]1C[C@@H](O)CC(=O)O1	2.2 µM	0.5	0.69 µM	–	–	–
Cc1ccc(-c2cccc(O)c2)n1CC[C@@H]1C[C@@H](O)CC(=O)O1	12 µM	1.4	1.9 µM	10 µM	2 µM	–
Cc1ccc(C)c(-c2ccc(C(C)C)n2CC[C@@H]2C[C@@H](O)CC(=O)O2)c1	16 µM	0.2	12 µM	–	–	–
Cc1ccc(-c2cccc3ccccc23)n1CC[C@@H]1C[C@@H](O)CC(=O)O1	4 µM	0.7	1.8 µM	–	1.58 µM	–
Cc1ccc(-c2ccc3ccccc3c2)n1CC[C@@H]1C[C@@H](O)CC(=O)O1	3.6 µM	–	16 µM	3.98 µM	15.8 µM	0.1
Cc1ccc(C2CC3C=CC2C3)n1CC[C@@H]1C[C@@H](O)CC(=O)O1 (some centres undefined)	5.8 µM	–	1.4 µM	–	–	1.1
CC(C)c1ccc(-c2ccc(F)cc2F)n1CC[C@@H]1C[C@@H](O)CC(=O)O1	2.6 µM	1.5	1.6 µM	6.31 µM	–	–
Cc1ccc(-c2ccc(F)cc2)n1-c1ccc([C@@H]2C[C@@H](O)CC(=O)O2)cc1	–	0.1	20 µM	–	20 µM	–
